Screening results (PubChem)
Tb MetRS inh = T. brucei MetRS inhibitors, primary screen, biochemical, luminescence; methionyl-tRNA synthetase (Trypanosoma brucei brucei); inhibition, % at 11.9 µM; AID 624268, 2012; purified T. brucei MetRS, ATP depletion, Kinase-Glo luminescence; 360,000 compounds, 0.4% hits;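 active = inhibition above a per-plate cutoff of the control wells' mean inhibition plus 3 SD, cut at about 5.5% in these data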;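 also: 0% = DMSO wells median and 100% = median of wells with control inhibitor compound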
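Dosing: 11.9 µM compound single dose, 0.9% DMSO; Assay system: purified T. brucei MetRS enzyme; Measured by: Kinase-Glo luciferase luminescence reporting remaining unconsumed ATP; Schedule: 15 min plus 2 h at 25 °C.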
IDE inh = human IDE inhibitors in live cells, primary screen, fluorescence polarization, HEK cells, FAbetaB substrate; 320,000 compounds, 0.41% hits; inhibition, % at 5.59 µM; FAbetaB cleavage;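 active = percent inhibition above the average of all tested compounds plus 3 SD, set per screening campaign, cut at about 16% in these data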;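 also: IDE supplied by intact live HEK cells; FP after avidin binding of uncleaved biotin substrate so inhibition keeps polarization high; 0% = DMSO wells and 100% = 60 µM reference IDE inhibitor Ii1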
Efflux pump inh = inhibitors of Candida efflux pumps in yeast, primary screen, S. cerevisiae, Nile Red, multiplex; S. cerevisiae Candida pump triplex; inhibition, % at 10 µM; 330,000 compounds, 0.44% hits; AID 485275, 2010;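 active = plate passing quality check with inhibition over a set limit, or well fluorescence over plate mean plus 4 SD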;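 also: Nile Red retained in pooled yeast measured as flow cytometry median fluorescence; 0% = buffer negative control and 100% = Enniatin B positive control; higher means more Nile Red kept so more efflux inhibition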
Yeast superoxide = reduction of superoxide in aged yeast, primary screen, HTS. S. cerevisiae aged cells, superoxide DHE fluorescence; hits give low values. superoxide response (% of plate mean), % at 10 µM. 330,000 compounds, 0.18% hits;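 active = superoxide response under a set limit, about three screen SD below normal, cut at about 65% in these data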;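 also: yeast aged for seven days with compound at 30 °C before DHE staining; 100% = average MFI of all compound-treated wells on the plate with controls excluded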
IDE act = human IDE activators in live cells, primary screen, fluorescence polarization, HEK cells, FAbeta-B substrate | Insulin-degrading enzyme (Homo sapiens), P14735 | FAbeta-B cleavage; 0% vehicle, 100% cell-free pure enzyme wells | activation, % at 5.96 µM | 340,000 compounds, 0.073% hits | AID 493087, 2011;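 active = activation above the mean of all tested compounds plus 3 SD, set per screening campaign, cut at about 17% in these data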
HDAC3 inh = HDAC3 deacetylase inhibitors, primary screen, biochemical, fluorescence, cell-free homogeneous; Histone deacetylase 3 (Homo sapiens), O15379; recombinant HDAC3, fluorogenic peptide/trypsin coupled; inhibition, % at 8.3 µM; 320,000 compounds, 0.15% hits; AID 2718, 2010; in the data active = inhibition above about 26%, passing the limit was not always enough; inconclusive = no clear call, values can overlap the other calls
Target sequence (O15379 whole entry, looked up): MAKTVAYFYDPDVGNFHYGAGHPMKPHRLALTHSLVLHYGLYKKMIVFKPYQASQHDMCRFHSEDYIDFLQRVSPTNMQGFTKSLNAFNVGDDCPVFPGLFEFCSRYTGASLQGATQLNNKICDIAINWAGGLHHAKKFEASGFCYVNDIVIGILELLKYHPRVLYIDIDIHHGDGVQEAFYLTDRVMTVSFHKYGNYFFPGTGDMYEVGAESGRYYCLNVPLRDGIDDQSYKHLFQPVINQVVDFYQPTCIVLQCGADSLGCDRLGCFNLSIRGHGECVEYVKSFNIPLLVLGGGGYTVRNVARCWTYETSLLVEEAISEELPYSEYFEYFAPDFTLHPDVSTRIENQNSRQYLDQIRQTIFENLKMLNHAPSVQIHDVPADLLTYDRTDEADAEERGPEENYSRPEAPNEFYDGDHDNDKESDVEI
* marks the source's active call; other numbers are inactive results; ? = inconclusive; nt = no result given. Only some compounds are listed: those with a hit (about 1.4% of all), similar ones and a draw of the others.

SMILES | Tb MetRS inh | IDE inh | Efflux pump inh | Yeast superoxide | IDE act | HDAC3 inh
CC1CCN(S(=O)(=O)c2ccc(C(=O)Nc3ncccc3O)cc2)CC1 | -0.3 | 0.3 | 0.0 | 108.0 | -0.2 | 63.8*
CCCCCCc1cc2cc(-c3nnc(-c4ccccc4OC)o3)c(=O)oc2cc1O | -0.6 | 48.0* | 0.7 | 93.8 | 5.5 | -3.4
COc1ccc(S(=O)(=O)N2CCC(C(=O)N[C@@H](C)C(=O)NCc3ccco3)CC2)cc1 | 0.2 | nt | nt | nt | nt | nt
CCN1/C(=C/C(C)=C/c2sc3ccccc3[n+]2CC)Sc2ccccc21 | -2.7 | 12.3 | 0.0 | 96.9 | -14.5 | 0.0
CC(C)NC(=O)CCCn1cc([N+](=O)[O-])cn1 | -0.9 | 3.3 | 0.0 | 82.2 | 1.9 | -0.2
O=c1cc[nH]c2cccc(Cc3ccccc3)c12 | 20.9* | 1.1 | 0.1 | 101.0 | 1.5 | 1.3
O=C(c1cccs1)n1nc(-c2ccco2)nc1SCc1ccccc1 | nt | 0.2 | -0.1 | 91.0 | nt | 65.3*
OC(CN1CCNCC1)Cn1ccc2ccccc21 (stereo unspecified) | nt | 17.8* | -0.1 | 92.6 | nt | 3.9
O=C(Oc1ccc([N+](=O)[O-])cc1)c1cccnc1 | -0.2 | 1.5 | 0.1 | 127.1 | 0.3 | 32.0*
Cc1cc2c(c(=O)n1C1CC1)C(c1cccc(Cl)c1)C(C#N)=C(N)O2 (stereo unspecified) | 63.4* | 1.3 | -0.1 | 109.0 | 2.9 | -6.0
CCOc1ccc(S(=O)(=O)Nc2ccc(O)c(Sc3ncn[nH]3)c2)cc1 | 0.4 | 4.0 | -0.1 | 83.7 | -3.4 | 2.3
O=C(/C=C/c1ccccc1)c1c[nH]c2ccccc12 | 4.9 | -2.4 | -0.1 | 97.9 | 2.4 | 4.0
Cc1cc(C)c(NC(=O)COC(=O)c2ccncc2)c(C)c1 | 0.6 | 1.7 | -0.1 | 100.4 | 5.6 | 3.7
O=C1CCN2C=Nc3cccc4ccc1c2c34 | -1.5 | -20.8 | 0.1 | 99.3 | 41.1* | -1.4
CN(CC(=O)NC(=O)NC(C)(C)C)CC(=O)Nc1ccccc1Cl | -0.8 | -1.6 | 0.1 | 95.4 | 3.6 | 4.4
O=C(O)c1cc(-c2cccnc2)nc2ccc(Br)cc12 | -0.3 | -0.2 | 0.0 | 101.6 | 0.1 | 1.4
O=C(Oc1oc(-c2ccco2)nc1C=Nc1ccccc1)c1ccoc1 | -0.5 | -4.6 | 0.0 | 101.8 | 0.2 | 90.0*
CC1(C(=O)NS(=O)(=O)C2CC2)CCCN(C(=O)c2cccc(Cl)c2)C1 (stereo unspecified) | -0.2 | nt | nt | nt | nt | nt
Cc1ccc2c(c1)-c1[nH]c(=S)ncc1CS2 | -0.8 | 18.9* | 0.1 | 114.9 | -12.2 | -0.4
CC1=Nc2ccccc2N=C(NC(=O)c2ccccc2)C1c1ccccc1 (stereo unspecified) | 0.4 | 2.0 | 0.0 | 102.7 | -3.4 | 34.2*
COc1ccc(N2CCN(C(=O)Cn3ncc4c([nH]c5ccccc54)c3=O)CC2)cc1 | 0.1 | 6.4 | 0.0 | 91.3 | -6.3 | 2.4
CCOC(=O)COc1ccc(S(=O)(=O)NC2CC2)cc1 | -1.1 | 0.0 | 0.0 | 58.4* | 4.1 | 7.3
CCN1CCCC1Cn1cnc2c([nH]c3cccc(Cl)c32)c1=O (stereo unspecified) | -1.2 | 4.2 | -0.1 | 104.7 | 2.5 | -2.7
O=C(N/N=C/c1cccc(C(F)(F)F)c1)c1ccc(O)cc1 | -0.4 | 3.7 | 0.1 | 63.3* | 4.1 | 2.2
COc1cc(C(=O)N/N=C/c2coc3ccc(Cl)cc3c2=O)ccc1O | -0.5 | -3.6 | 0.4 | 99.1 | -0.3 | 96.2*
SMILES | Tb MetRS inh | IDE inh | Efflux pump inh | Yeast superoxide | IDE act | HDAC3 inh
Cc1ccccc1CS(=O)(=O)c1nnc([C@H](Cc2ccccc2)NC(=O)OC(C)(C)C)o1 | -0.7 | -2.1 | 0.2 | 88.8 | -3.3 | 45.7*
O=C(C[n+]1ccc(C(=O)NCCCO)cc1)c1cccc(Br)c1 | -0.1 | 5.9 | -0.1 | 125.7 | -3.6 | -1.9
Cc1ccc(-c2nnc(NCc3nc4ccccc4[nH]3)c3ccccc23)cc1S(=O)(=O)N1CCOCC1 | 12.0* | 1.8 | -0.2 | 102.7 | 5.2 | 9.9
CCCc1nc(SCC(=O)c2ccc(F)cc2)c2ccccc2n1 | 0.0 | 5.9 | -0.1 | 94.8 | 0.5 | 33.2*
O=C(NCCC1=CCCCC1)c1c(O)nc2sccn2c1=O | 0.1 | 4.2 | 0.0 | 80.3 | 0.3 | nt
CC(C)(C)c1[nH]nc2c1C(c1ccc(OC(=O)c3ccco3)cc1)C(C#N)=C(N)O2 (stereo unspecified) | -0.7 | -7.8 | 0.0 | 104.7 | -0.9 | 54.2*
Cc1ccc2nc(C(Cl)(Cl)Cl)nc(N/N=C/c3ccc([N+](=O)[O-])cc3)c2c1 | -0.6 | nt | nt | nt | 1.3 | nt
